Measured values taken from ChEMBL document CHEMBL2151009, “Structures and mechanisms of antitumor agents: xestoquinones uncouple cellular respiration and disrupt HIF signaling in human breast tumor cells” (J Nat Prod, 2012).
Structures can show the parent of a compound that is named as a salt. Activity calls are given as the source filed them. The calls are words filed in the database; no cut-off is given here.

Legend:
[1] = molecular target: T1, Hypoxia inducible factors; HIF-1-alpha, HIF-2-alpha (Homo sapiens, UniProt Q16665+Q99814); test: Inhibition of HIF1-mediated VEGF production in human T47D cells under 1,10-phenanthroline-induced hypoxic condition at 10 uM after 16 hrs by ELISA; format: cell-based
How it was run: (§1)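 T47D cells exposed 16 h to hypoxia (1% O2) or to 1,10-phenanthroline (10 μM), with compound at 10 μM. Secreted VEGF in conditioned medium measured by ELISA and normalized to cellular protein. Cycloheximide 10 μM as positive control; normoxic medium control included. Mean + SD of one experiment in triplicate.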

[2] = molecular target: T1, Hypoxia inducible factors; HIF-1-alpha, HIF-2-alpha; test: Inhibition of HIF1-mediated VEGF production in human T47D cells under hypoxic condition at 10 uM after 16 hrs by ELISA; format: cell-based; how it was run: as §1
[3] = molecular target: T1, Hypoxia inducible factors; HIF-1-alpha, HIF-2-alpha; test: Inhibition of 1,10-phenanthroline-induced HIF1 activation in human T47D cells after 16 hrs by HRE3-TK-luciferase reporter gene assay; format: cell-based
How it was run: (§2)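 T47D reporter assay for HIF-1 activity. Induced by hypoxia (1% O2) or by 1,10-phenanthroline (10 μM). Compounds tested at 0.3–30 μM in half-log steps; cycloheximide 1 μM as positive control. Luciferase signal expressed as % inhibition of the induced control without compound. IC50 and 95% CI from one experiment in triplicate.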

[4] = molecular target: T1, Hypoxia inducible factors; HIF-1-alpha, HIF-2-alpha; test: Inhibition of hypoxia-induced HIF1 activation in human T47D cells after 16 hrs by HRE3-TK-luciferase reporter gene assay; format: cell-based; how it was run: as §2
T47D [5] = test: Effect on cellular respiration in human T47D cells assessed as increase in oxygen consumption at 10 to 30 uM; format: functional
How it was run: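 Oxygen consumption of intact respiring T47D cells. Compound added in half-log increments; FCCP as reference uncoupler. Rate expressed as % of untreated control. For 10 and 30 μM: mean + SD from three independent experiments. Lower concentrations: n = 2.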

T47D [6] = test: Decrease in mitochondrial membrane potential in human T47D cells at 10 uM after 15 to 20 mins by TMRM assay; format: functional, cell-based
How it was run: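 T47D cells preloaded with TMRM, then given compound. Epifluorescence images taken before and 15–20 min after addition. Per-cell fluorescence intensity quantified; solvent control 0.26% DMSO; FCCP as reference. Groups compared by unpaired t test.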

T47D [7] = test: Cytotoxicity against human T47D cells after 48 hrs by SRB assay; format: functional, cell-based
How it was run: (§3)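 Cells from ATCC treated 48 h with compounds from DMSO stocks (final DMSO under 0.5%). IC50 and 95% CI fitted from one experiment run in triplicate.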

MDA-MB-231 [8] = test: Cytotoxicity against human MDA-MB-231 cells after 48 hrs by SRB assay; format: functional, cell-based; conditions: MDA-MB-231, 48 h; how it was run: as §3
T47D [9] = test: Cytotoxicity against human T47D cells assessed as decrease in cell viability at 30 uM after 48 hrs by SRB assay; format: functional
MDA-MB-231 [10] = test: Cytotoxicity against human MDA-MB-231 cells assessed as decrease in cell viability at 30 uM after 48 hrs by SRB assay; format: functional

| SMILES | inhibition [1] | inhibition [2] | IC50 [3] | IC50 [4] | Activity (T47D [5]) | Activity (T47D [6]) | IC50 (T47D [7]) | IC50 (MDA-MB-231 [8]) | Activity (T47D [9]) | Activity (MDA-MB-231 [10]) |
| --- | --- | --- | --- | --- | --- | --- | --- | --- | --- | --- |
| C[C@@]12CCCc3coc(c31)C(=O)c1cc3c(cc12)C(=O)C=CC3=O [XESTOQUINONE] | inactive | inactive | 7.3 µM | 12.3 µM | 47% | inactive | 13.8 µM | 20.6 µM |  |  |
| C[C@@]12CCCc3coc(c31)C(=O)c1cc3c(O)ccc(OS(=O)(=O)O)c3cc12 [XESTOQUINOL SULFATE] |  |  | > 30 µM | > 30 µM |  |  | > 30 µM | > 30 µM | <5% | <5% |
| C[C@@]12CCCc3coc(c31)C(=O)c1cc3c(cc12)C(=O)C=C(CO)C3=O | Active | Active | 1.2 µM | 1.7 µM | 47% | Active | 3.6 µM | 6.5 µM |  |  |
| C[C@@]12CCCc3coc(c31)C(=O)c1cc3c(cc12)C(=O)C1=C(NCCS1(=O)=O)C3=O [ADOCIAQUINONE B] | Active | inactive | 0.2 µM | 4.6 µM |  |  | 2.9 µM | 6.1 µM |  |  |

Continued, in another order:

| inhibition [1] | inhibition [2] | IC50 [3] | IC50 [4] | SMILES | Activity (T47D [5]) | Activity (T47D [6]) | IC50 (T47D [7]) | IC50 (MDA-MB-231 [8]) | Activity (T47D [9]) | Activity (MDA-MB-231 [10]) |
| --- | --- | --- | --- | --- | --- | --- | --- | --- | --- | --- |
| inactive | inactive | 4.2 µM | 10.6 µM | C[C@@]12CCCc3coc(c31)C(=O)c1cc3c(cc12)C(=O)CCC3=O |  |  | 15.9 µM | 28.1 µM |  |  |
| Active | Active | 1.5 µM | 2.3 µM | C[C@@]12CCCc3coc(c31)C(=O)c1cc3c(cc12)C(=O)C(CO)=CC3=O |  |  | 4.3 µM | 6.3 µM |  |  |
| Active | inactive | 0.2 µM | 6.4 µM | C[C@@]12CCCc3coc(c31)C(=O)c1cc3c(cc12)C(=O)C1=NCCS(=O)(=O)C1=C3O [ADOCIAQUINONE A] | 47% | inactive | 2.6 µM | 6.3 µM |  |  |
